High-throughput results as filed in PubChem BioAssay.
L major viab: Leishmania major promastigote growth inhibition, primary screen; Leishmania major promastigotes, resazurin fluorescence viability; inhibition, % at 10 µM; 9% of 200,000 active; in the data active = inhibition above about 50%;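 also: promastigotes grown with compound for 44 hours at 28 °C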
Dynein cargo inh: inhibitors of GR-EGFP nuclear translocation, primary screen, dynein cargo transport inhibitor project, imaging, high-content, 3617.4 mouse cells; 0.47% of 220,000 active; z-score, hits read low; AID 1381, 2008; test concentration mostly 20 µM; stimulated with dexamethasone, 1 µM; hits give low values;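 active = plate z-score of nuclear minus cytoplasmic receptor signal below a set negative limit, without overly bright fluorescence or cell loss, cut at about -3.5 in these data, passing the limit was not always enough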;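 also: z-score of nuclear minus cytoplasmic ring GR-EGFP intensity difference per well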
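Buffer or medium – tet-free medium with charcoal-stripped serum · Signal – automated 10x imaging of fixed Hoechst-stained cells · Also added – dexamethasone agonist, 1.0 µM final, for 30 min · Incubation – induction 48 h, compound 1 h, agonist 30 min · Read-out – GR-EGFP nuclear translocation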
PTEN del growth: growth suppression of PTEN-null HCT116, primary screen, cell-based, CellTiter-Glo; HCT116 PTEN-null viability, 60 h; hits give low values; viability, % at 10 µM; 1.2% of 140,000 active;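 active = viability at or below a set limit, 4 SD under the median of all tested compounds, cut at about 3.7% in these data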;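 also: PTEN knockout HCT116 line with beta catenin targeted HCT116 as companion control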
bCat KO growth: primary screen for growth suppressors in beta-catenin knockout HCT116 cells (colon tumor, human). HCT116 beta-catenin knockout viability, CellTiter-Glo, 60 h; hits give low values. viability, % at 10 µM. 1.5% of 140,000 active. AID 818, 2007;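 active = viability at or under a set limit, the compound median less 4 SD, cut at about 6% in these data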;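 also: 0% = Hyamine 1622 control at 20 µM and 100% = untreated cell control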
Autophagy mod: autophagy modulators in MEF cells, primary screen, imaging, high-content, MEF GFP-LC3; 0.98% of 190,000 active; MEF GFP-LC3 puncta imaging; test concentration mostly 10 µM; calls only at 10 µM (by protocol); AID 463193, 2010;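 active = percentage of spot-positive cells more than 3 SD above its plate mean, without a fluorescence outlier flag or 80% toxicity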;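 also: spot-positive cell cutoff set from DMSO-treated cells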
Numbers without * were called inactive; i = inactive; · = no result given; + = active, no number. A selection: hits, their analogues and other compounds. The true share with any hit is near 9.2%.

SMILES	L major viab	Dynein cargo inh	PTEN del growth	bCat KO growth	Autophagy mod
CC(C)Sc1ccc([N+](=O)[O-])cc1C(=O)Nc1ccncc1	·	0.143	·	·	·
Cc1cc(NCCN2CCOCC2)n2ncc(-c3ccc(Cl)cc3)c2n1	-2.4	i	·	·	i
O=C1CSC(c2c(F)cccc2Cl)N1c1cccc(F)c1 (centres undefined)	88.2*	0.59	89.5	95.3	i
Fc1cccc(Cl)c1-c1nnc2ccc(C(F)(F)F)cn12	-0.2	-0.289	·	·	i
COC(=O)c1cc2c(ccn2-c2ccc(F)cc2)n1C(C)C	0.0	-0.715	71.0	75.5	i
O=C(c1ccccc1)N1CCN(c2ncnc3sc4c(c23)CCC4)CC1	62.7*	-0.416	62.5	53.2	i
CC(=O)Nc1ccc(NC(=O)c2ccc(-n3c(C)ccc3C)cc2)cc1	68.5*	-0.854	15.1	17.8	i
NC(=O)Cc1ccc(C(=O)c2ccccc2)s1	-6.2	-0.552	·	·	i
COc1ccc(-c2cc(-c3ccc(O)cc3)nc(N)c2C#N)cc1OC	65.0*	-0.642	·	·	i
O=C(NCc1cccnc1)c1cc(Sc2cccc(Cl)c2)nc2ccccc12	68.4*	-0.33	58.7	75.1	i
O=C1c2cc(N3CCCC3)c([N+](=O)[O-])cc2C(=O)N1c1ccccc1	59.8*	0.282	90.2	84.9	i
CC(C)c1ccccc1NC(=S)NC1CCN(Cc2ccccc2)CC1	74.4*	-1.41	59.6	67.3	i
CS(=O)(=O)c1ccc(C(=O)NCCN2C(=O)S/C(=C\c3cccnc3)C2=O)cc1[N+](=O)[O-]	74.4*	-0.974	·	·	i
CCOC(=O)c1sc2nccc(N(C)C)c2c1N=CNOCc1c(F)cccc1Cl	9.1	-0.087	76.9	85.5	i
CCC(C)c1ccc(NC(=S)NCc2cccs2)cc1 (centres undefined)	67.2*	-0.763	83.0	87.5	i
CCN(C(=O)CSc1ncccc1C(=O)O)C1CCCCC1	-6.5	0.12	·	·	i
COc1cc(S(=O)(=O)n2ccnc2)ccc1Br	-4.2	-0.626	·	·	i
Fc1cccc(F)c1CSc1nc2ccccc2[nH]1	99.8*	-0.643	75.5	88.5	i
COc1cc(CNCc2ccccn2)ccc1OCc1ccccc1Cl	94.3*	-0.606	65.5	70.7	i
CCN(CC)C(=O)C1CCCN(c2ccc([N+](=O)[O-])cc2/C=N/NC(=O)c2ccccc2)C1 (centres undefined)	11.5	0.154	84.4	87.7	i
CCC(=C(c1ccc(OC)cc1)c1ccc(OC)cc1)c1cn(CC(O)CN(CCO)CCO)c2ccccc12 (centres undefined)	68.7*	-0.558	·	·	i
COc1cccc(CC2(CO)CCCN(C(=O)c3cc[n+]([O-])cc3)C2)c1 (centres undefined)	-3.3	-0.11	·	·	i
CC1=C/C(=N\OS(=O)(=O)c2ccccc2)C(C)=CC1=O	100.5*	-3.38	1.7*	1.8*	i
Cc1ccc(S(=O)(=O)n2c([N+](=O)[O-])cnc2C)c(C)c1C	-3.6	-0.379	97.4	89.3	i
O=C(NC1CCCCC1)c1ccc(S(=O)(=O)c2ccccc2Cl)c([N+](=O)[O-])c1	2.7	-0.226	85.0	86.5	i
SMILES	L major viab	Dynein cargo inh	PTEN del growth	bCat KO growth	Autophagy mod
CC(C)(Oc1ccc(Cl)cc1)C(=O)N1CCN(c2ccccn2)CC1	62.2*	-1.14	69.3	78.7	i
S=C(Nc1ccccc1)Nc1ccc(Br)cc1	·	0.794	·	·	·
CC(Oc1ccc(Cl)cc1)c1ccc(C#N)c(=O)[nH]1 (centres undefined)	-7.1	0.0488	·	·	i
CCn1c(SCC(=O)Nc2nccs2)nnc1-c1ccc(S(=O)(=O)N2CCCCC2)cc1	56.0*	0.657	77.8	82.8	i
Cc1ccn(C(=O)c2ccc(NC(=O)C3CCCCC3)cc2)n1	-0.4	-1.07	95.8	90.6	i
COc1ccc(C(CNc2ccc(S(=O)(=O)N3CCCC3)cc2[N+](=O)[O-])N2CCCC2)cc1 (centres undefined)	30.4	2.61	56.2	51.0	+
Fc1ccccc1Cc1noc(CN2CCN(Cc3ccc4c(c3)OCO4)CC2)n1	83.9*	-0.084	·	·	i
O=C(CNC(=O)c1ccccc1Br)N/N=C/c1ccccc1O	1.8	0.689	·	·	i
COc1ccc(N(CC(=O)NCCC2=CCCCC2)S(=O)(=O)c2ccccc2)c(OC)c1	5.9	-1.07	·	·	i
CCOC(=O)CC1=CC(C)(CC(=O)OCC)C(C#N)(C#N)C(N)=C1C#N (centres undefined)	18.4	-0.735	91.5	81.7	i
CC(C)c1cc(C(=O)N2CCCC(CCC(=O)N3CCN(c4ccccn4)CC3)C2)no1 (centres undefined)	·	1.11	·	·	·
CCn1c(-c2cc3c(C(F)(F)F)nn(C)c3s2)n[nH]c1=S	-5.1	-0.582	83.0	93.0	i
CC/C(O)=C1\C(=O)CC(c2ccccc2)CC1=NC(C)C (centres undefined)	59.2*	-0.0742	78.6	88.9	i
Cc1c(C(=O)Nc2nnc(SCc3ccccc3Cl)s2)cccc1[N+](=O)[O-]	74.1*	1.2	84.1	81.2	i
O=C(Nc1nc(-c2ccncc2)cs1)C1c2ccccc2Oc2ccccc21	89.6*	-0.388	53.5	58.6	i
CCOC(=O)C1CCN(CC(O)COc2ccc(C(C)(C)CC)cc2)CC1 (centres undefined)	96.9*	2.23	60.0	58.7	i
O=C(Nc1ccccc1)c1ccc(NCCc2ccccc2)c([N+](=O)[O-])c1	-7.6	-1.3	87.8	85.6	i
Cc1cccc(-n2c(SCC(=O)NC3CCCC3)nnc2-c2ccoc2C)c1	-2.5	2.11	100.3	99.8	i
C/C(=N\NC(=O)CCCNc1ccccc1)c1ccncc1	-5.0	-0.353	·	·	i
O=C(c1cn(-c2ccccc2)nc1-c1cccc([N+](=O)[O-])c1)N1CCCCC1	12.8	-0.0933	·	·	i
Cc1cc(C)c(S(=O)(=O)c2ccccc2C)c(N(C)C)n1	-0.9	0.165	94.0	89.4	i
O=C(Nc1cccc(-c2cnc3ccccc3n2)c1)c1ccccc1	-5.1	0.963	92.9	84.6	i
COc1ccccc1/C=C/C(=O)Nc1cccc(C(C)=O)c1	9.8	-1.34	·	·	i
CCCCN(C)CCCNC(=O)c1ccc(N2CCCC2=O)cc1	51.3*	2.24	105.5	98.0	i
COc1ccc(S(=O)(=O)N2CCN(C3CCCCCCC3)CC2)cc1	72.9*	-2.27	86.3	80.9	i
C=CCN(CC=C)C(=O)c1ccc(OC2CCN(Cc3ccccn3)CC2)cc1	58.9*	1.06	·	·	i
COc1cc(C(=O)NCCN2CCCC2)cc(OC)c1OC	-4.3	-0.0633	97.9	96.4	+
CCOC(=O)C1CCN(CC(O)COc2ccc(C(C)(C)C)cc2)CC1 (centres undefined)	92.0*	1.73	8.9	8.3	i
COc1cc(/C=N/NC(=O)C(Cc2c[nH]c3ccccc23)NC(=O)OCC(C)C)cc([N+](=O)[O-])c1O (centres undefined)	23.5	0.432	95.2	99.2	i
CCOc1ccc(C(C)=O)cc1CSc1nnnn1-c1ccc(O)cc1	59.8*	0.26	·	·	i
